Experimental data: ChEMBL document CHEMBL1135550, “Highly potent geminal bisphosphonates. From pamidronate disodium (Aredia) to zoledronic acid (Zometa)” (J Med Chem, 2002)

How the values were obtained:
[1] = Ratio of calvaria mineralization to calvaria bone resorption; type: functional
Mus musculus [2] = species on record: Mus musculus; experiment: Inhibition of mineralization in the calvaria assay of mouse; type: functional
How it was run: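 In vitro mineralization assay in mouse calvaria cultures. The read-out is calcium incorporation into the calvaria.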

Rattus norvegicus [3] = species on record: Rattus norvegicus; experiment: Compound was tested for increased urinary excretion of MDH in rats after a treatment period of 14 days in renal tolerability model; type: functional, Urine
Rattus norvegicus [4] = species on record: Rattus norvegicus; experiment: Effective dose for increased cancellous bone calcium in young intact rats after a treatment period of 10 days; type: functional; details: 240 h
Mus musculus [5] = species on record: Mus musculus; experiment: Inhibition of bone resorption in the calvaria assay of mouse; type: functional
Rattus norvegicus [6] = species on record: Rattus norvegicus; experiment: Effective dose for increased serum urea level rats after a treatment period of 1 hr in renal tolerability model; type: functional
Rattus norvegicus [7] = species on record: Rattus norvegicus; experiment: Compound was tested for increased mucosal permeability of perfused ileal loop in rats after a treatment period of 2 hr in intestinal tolerability model; type: functional
Rattus norvegicus [8] = species on record: Rattus norvegicus; experiment: Effective dose for increased cancellous bone hydroxy proline in young intact rats after a treatment period of 10 days; type: functional; details: 240 h
Rattus norvegicus [9] = species on record: Rattus norvegicus; experiment: Effective dose for increased radiographic bone density in young intact rats after a treatment period of 10 days; type: functional; details: 240 h
Rattus norvegicus [10] = species on record: Rattus norvegicus; experiment: Effective dose for increased cancellous bone area in young intact rats after a treatment period of 10 days; type: functional; details: 240 h
Mus musculus [11] = species on record: Mus musculus; experiment: Inhibition of bone mineralization in the calvaria assay of mouse; type: functional
[12] = Therapeutic ratio comparing nephrotoxic potential versus bone antiresorptive potency ( reciprocal of ED50 (TPTX assay) / the total urinary malate dehydrogenase excretion); type: ADME; details: urine; read-out: Therapeutic ratio
How it was run: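 Ratio = (1/TPTX ED50 in mg/kg) ÷ total urinary malate dehydrogenase units, pooled from eight 24-h urine collections after starting repeated sc dosing. ED50 model: young male rats (130-150 g), thyroparathyroidectomized, 4-day recovery; rats with fasting serum Ca above 1.88 mM excluded; groups of 5. Days 5-8: 1,25(OH)2D3 125 pmol/kg sc plus graded sc bisphosphonate. ED50 = dose halving the hypercalcemia (total serum calcium).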

Rattus norvegicus [13] = experiment: Effective dose after subcutaneous administration to TPTX rats for 50% reduction of hypercalcemia; type: functional; details: sc
How it was run: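 Young male rats (130-150 g) were thyroparathyroidectomized and allowed 4 days to recover, then fasting serum was sampled. Animals with serum Ca above 1.88 mM were discarded, and the rest were randomized into groups of 5. On days 5-8, 1,25(OH)2D3 (125 pmol/kg sc) was given with graded sc doses of bisphosphonate, and total serum calcium was measured. ED50 is the sc dose halving the hypercalcemia.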

Rattus norvegicus [14] = species on record: Rattus norvegicus; experiment: Effective dose for increased radiographic bone density in young interact rats after a treatment period of 10 days; type: functional; details: 240 h
Rattus norvegicus [15] = species on record: Rattus norvegicus; experiment: Effective dose for increased cancellous bone calcium in young interact rats after a treatment period of 10 days; type: functional; details: 240 h
Rattus norvegicus [16] = species on record: Rattus norvegicus; experiment: Effective dose for increased urinary excretion of MDH in rats after a treatment period of 14 days in renal tolerability model; type: functional, Urine
Rattus norvegicus [17] = species on record: Rattus norvegicus; experiment: Effective dose for increased mucosal permeability of perfused ileal loop in rats after a treatment period of 2 hr in intestinal tolerability model; type: functional
Rattus norvegicus [18] = species on record: Rattus norvegicus; experiment: Effective dose for increased cancellous bone area in young interact rats after a treatment period of 10 days; type: functional; details: 240 h
Rattus norvegicus [19] = species on record: Rattus norvegicus; experiment: Effective dose for increased cancellous bone hydroxy proline in young interact rats after a treatment period of 10 days; type: functional; details: 240 h
[20] = Therapeutic ratio comparing nephrotoxic potential versus bone antiresorptive potency (reciprocal of ED50 (TPTX assay) / the total urinary malate dehydrogenase excretion); type: ADME, tissue-based, Urine
How it was run: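 Rats received repeated sc injections, with saline-injected controls. Malate dehydrogenase was totalled in units over eight 24-h urine collections from the start of dosing. The ratio is the reciprocal of the TPTX hypercalcemia ED50 (mg/kg) divided by total urinary MDH units.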

For `O.O=P(O)(O)C(O)(Cn1ccnc1)P(=O)(O)O` [ZOLEDRONIC ACID], the Ratio [1] was 15000, the IC50 (Mus musculus [2]) was 30000 nM and the NOL (Rattus norvegicus [3]) was > 1000 µg/kg. The ED50 (Rattus norvegicus [4]) was 0.17 µg/kg, the IC50 (Mus musculus [5]) was 2 nM and the ED100 (Rattus norvegicus [6]) was 38000 µg/kg. For the same compound, the NOL (Rattus norvegicus [7]) was 10 mM, the ED50 (Rattus norvegicus [8]) was 1.1 µg/kg and the ED50 (Rattus norvegicus [9]) was 1.7 µg/kg. It also gave an ED50 (Rattus norvegicus [10]) of 0.071 µg/kg.
Work on `NCCCC(O)(P(=O)(O)O)P(=O)(O)O` [ALENDRONIC ACID] yielded an IC50 (Mus musculus [11]) of 20000 nM, a Ratio [1] of 400 and a selectivity ratio [12] of 6.6. It also gave an IC50 (Mus musculus [5]) of 50 nM and an ED50 (Rattus norvegicus [13]) of 8 µg/kg.
Compound `NCCC(O)(P(=O)(O)O)P(=O)(O)O` [PAMIDRONIC ACID] has an ED50 (Rattus norvegicus [14]) of 390 µg/kg, a Ratio [1] of 500 and an ED50 (Rattus norvegicus [15]) of 22.7 µg/kg. It also gave an IC50 (Mus musculus [2]) of 100000 nM, a selectivity ratio [12] of 1.2 and an NOL (Rattus norvegicus [16]) of 0.1 mg/kg. It also gave an IC50 (Mus musculus [5]) of 200 nM, an NOL (Rattus norvegicus [17]) of 10 mM and an ED100 (Rattus norvegicus [6]) of 11000 µg/kg. For the same compound, the ED50 (Rattus norvegicus [18]) was 7.1 µg/kg, the ED50 (Rattus norvegicus [19]) was 210 µg/kg and the ED50 (Rattus norvegicus [13]) was 61 µg/kg.
`Cc1cnc(NC(P(=O)(O)O)P(=O)(O)O)s1` showed an IC50 (Mus musculus [11]) of 15000 nM, a Ratio [1] of 375 and an IC50 (Mus musculus [5]) of 40 nM. It also gave a Therapeutic ratio [20] of 4.5 and an ED50 (Rattus norvegicus [13]) of 1.5 µg/kg.
Work on `CN(CCCOc1ccccc1)CCC(O)(P(=O)(O)O)P(=O)(O)O` yielded an IC50 (Mus musculus [11]) of 9000 nM, a Ratio [1] of 225 and an IC50 (Mus musculus [5]) of 40 nM. For the same compound, the Therapeutic ratio [20] was 84 and the ED50 (Rattus norvegicus [13]) was 0.5 µg/kg.
For `CN(CCc1ccccc1)CCC(O)(P(=O)(O)O)P(=O)(O)O`, the IC50 (Mus musculus [11]) was 30000 nM, the Ratio [1] was 1500 and the IC50 (Mus musculus [5]) was 20 nM. For the same compound, the Therapeutic ratio [20] was 19 and the ED50 (Rattus norvegicus [13]) was 1.4 µg/kg.
`CN(CCCc1ccccc1)CCC(O)(P(=O)(O)O)P(=O)(O)O` gave an IC50 (Mus musculus [11]) of 4000 nM, a Ratio [1] of 80 and an IC50 (Mus musculus [5]) of 50 nM. It also gave a Therapeutic ratio [20] of 120 and an ED50 (Rattus norvegicus [13]) of 1 µg/kg.
